High-throughput results as filed in PubChem BioAssay.
An excerpt weighted towards active compounds, which were near 1.9% of everything screened.
PLCb3 inh – blocks human PLC-beta3 enzyme activity; Q01970; Purified PLC-beta3, fluorogenic substrate, fluorescence; inhibition, % at 12.2 µM; 370,000 tested, 0.18% active; AID 720704; in the data active = inhibition above about 11%;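 also: 0% = median of compound wells on plate and 100% = full blocker control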
Target sequence (Q01970 whole entry, looked up): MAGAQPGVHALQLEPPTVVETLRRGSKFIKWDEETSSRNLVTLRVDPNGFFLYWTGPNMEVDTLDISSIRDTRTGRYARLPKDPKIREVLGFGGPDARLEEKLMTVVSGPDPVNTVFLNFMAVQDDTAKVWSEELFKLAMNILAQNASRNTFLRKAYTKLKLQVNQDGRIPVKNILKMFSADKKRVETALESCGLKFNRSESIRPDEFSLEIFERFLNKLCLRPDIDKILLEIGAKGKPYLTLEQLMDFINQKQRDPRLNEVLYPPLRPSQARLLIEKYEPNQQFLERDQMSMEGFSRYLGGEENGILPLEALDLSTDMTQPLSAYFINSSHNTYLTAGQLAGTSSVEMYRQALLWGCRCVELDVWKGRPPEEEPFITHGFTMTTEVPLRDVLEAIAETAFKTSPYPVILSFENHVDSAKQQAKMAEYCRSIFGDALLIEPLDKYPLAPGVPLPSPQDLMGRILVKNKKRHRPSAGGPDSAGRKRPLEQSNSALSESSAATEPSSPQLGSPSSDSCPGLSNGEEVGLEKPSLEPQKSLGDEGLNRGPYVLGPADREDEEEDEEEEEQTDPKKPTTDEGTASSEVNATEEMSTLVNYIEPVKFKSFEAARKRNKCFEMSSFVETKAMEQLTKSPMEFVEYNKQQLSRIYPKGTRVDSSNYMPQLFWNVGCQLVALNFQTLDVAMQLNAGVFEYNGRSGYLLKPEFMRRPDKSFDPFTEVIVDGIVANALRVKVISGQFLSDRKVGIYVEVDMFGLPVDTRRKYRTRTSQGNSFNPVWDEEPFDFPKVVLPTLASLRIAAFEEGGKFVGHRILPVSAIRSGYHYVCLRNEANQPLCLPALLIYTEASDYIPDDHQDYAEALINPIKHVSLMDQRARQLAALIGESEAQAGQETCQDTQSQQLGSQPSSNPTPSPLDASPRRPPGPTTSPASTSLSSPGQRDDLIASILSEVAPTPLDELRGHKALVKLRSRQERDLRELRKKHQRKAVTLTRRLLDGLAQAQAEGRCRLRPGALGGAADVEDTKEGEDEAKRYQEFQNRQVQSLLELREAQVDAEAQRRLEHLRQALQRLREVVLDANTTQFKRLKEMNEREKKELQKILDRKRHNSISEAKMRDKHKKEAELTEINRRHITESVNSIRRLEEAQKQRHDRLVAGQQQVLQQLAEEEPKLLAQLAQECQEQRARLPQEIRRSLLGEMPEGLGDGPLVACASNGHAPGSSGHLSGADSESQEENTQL
proCasp7 act – counter-screen for procaspase-3 activators: activators of human procaspase-7. P55210. recombinant procaspase-7, Ac-DEVD-pNA absorbance 405 nm; D23A/D198A/D206A triple mutant, cannot self-cleave; scale: DMSO 0, 5 µM enzyme 100. activation, % at 8.5 µM. 330,000 tested, 0.093% active. AID 463210;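 active = percent activation above the screen-wide mean plus 3 SD, cut at about 25% in these data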
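Assay system: Uncleavable procaspase-7 mutant enzyme | Input: 2 µM procaspase-7 mutant as dispensed | Timing: 1 h compound preincubation, 2 h substrate cleavage, 25 °C | Repeats: One well per compound | Control set: DMSO wells as 0%, DMSO with 5 µM added PC-7 as 100% | Technique: Epi-absorbance of released pNA at 405 nm, two timepoints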
sPLA2-III inh – Inhibits HGIII-sPLA2 liposome hydrolysis, primary screen; 370,000 tested, 0.56% active; QFRET BODIPY PC-A2 liposome hydrolysis, fluorescence; AID 743126; inhibition, % at 12.2 µM;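 active = inhibition above mean plus 3 SD of compounds lying within the high and low control bounds, cut at about 19% in these data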;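 also: 0% = median of test compound wells and 100% = no enzyme DMSO wells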
PLCg1 inh – PLC-gamma1 (human) inhibition, primary screen; P19174; purified PLC-gamma1, fluorogenic substrate, fluorescence; inhibition, % at 12.2 µM; 370,000 tested, 0.84% active; AID 720700; in the data active = inhibition above about 9.5%
Arrestin-AP2 inh – blocks beta-arrestin peptide binding to AP2 adaptin; FITC-arrestin peptide / GST-AP2 beads, flow cytometry; AP2 beta2 appendage carries R879A mutation; inhibition, % at 10 µM; 340,000 tested, 0.31% active;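 active = inhibition above a set limit, near 3 SD of compounds lacking own fluorescence, cut at about 54% in these data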;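 also: plate controls were DMSO wells for no effect and 5 µM unlabelled arrestin peptide for full effect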
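test system = AP2 appendage R879A on GSH beads | buffer or medium = PBS plus Tween 20 (0.05%) and BSA (0.1%) | incubation = 12 min plus 1 h, RT | detection = bead flow cytometry, FITC channel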
proCasp3 act – procaspase-3 (human) activation. recombinant procaspase-3 D3A, Ac-DEVD-pNA absorbance 405 nm. 330,000 tested, 0.11% active. P42574. activation, % at 8.5 µM;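 active = activation above the mean of all tested compounds plus 3 SD, cut at about 21% in these data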;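 also: 0% = DMSO alone and 100% = DMSO wells spiked with extra 5 µM PC-3 D3A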
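Technique: 405 nm absorbance of p-nitroaniline, reads at 0 and 120 min; Test system: Procaspase-3 D3A mutant; Incubation: 1 h enzyme-compound preincubation, then 2 h substrate reaction, 25 °C; Repeats: singlicate, each compound tested once; Benchmarks: low control DMSO wells, high control DMSO plus 5 µM PC-3 D3A.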
* = called active by the depositor; i = inactive; · = no result given.

SMILES	PLCb3 inh	proCasp7 act	sPLA2-III inh	PLCg1 inh	Arrestin-AP2 inh	proCasp3 act
O=C(OC12CCCN(C1)/C(=C/c1ccncc1)C2)c1ccccc1 (stereo not drawn)	-4	·	0	-2	·	·
CCC(=O)Nc1ccc(NC(=O)c2ccc3c(c2)OCO3)cc1	5	6	-1	3	-60	5
O=C(C[C@@H]1C[C@@H]2c3cc(NS(=O)(=O)c4ccc(F)cc4)ccc3O[C@@H]2[C@H](CO)O1)NCc1ccc(Oc2ccccc2)cc1	-3	·	-28	9.6*	·	·
Cc1ccc(-n2c3nc(=O)[nH]c(=O)c-3cc3cc([N+](=O)[O-])ccc32)cc1	-15	-14	28*	-11	-10	-10
Cc1ccc([N+](=O)[O-])cc1N(CC(=O)Nc1ccc(S(=O)(=O)Nc2cccc(C(F)(F)F)c2)cc1)S(C)(=O)=O	2	7	-93	9.9*	11	2
COc1cccc(-c2nc3ccc(C(=O)NC(C)Cc4cccnc4)cc3o2)c1 (stereo not drawn)	-15	-7	6	-10	28	-1
CCOc1cc(N2CCOCC2)c(OCC)cc1NC(=O)CN1CCc2ccccc2C1	11*	0	5	8	-2	-8
CCOc1cccc(-c2nnc(SCC(=O)Nc3ccc4c(c3)OCO4)n2N)c1	1	·	7	-1	·	·
O=C(N/C(=C\c1ccc(Cl)cc1)C(=O)N1CCOCC1)c1ccc([N+](=O)[O-])cc1	-4	-10	-7	15*	0	-3
COc1ccc(/C=C/c2c([N+](=O)[O-])c(=O)n(C)c(=O)n2C)cc1	-4	5	3	4	5	-1
Cc1ccccc1Oc1cc(-n2ncc(Cl)c(Cl)c2=O)ncn1	8	-2	21*	3	8	-1
CCOC(=O)c1oc2ccc(CNC(C)(C)C)c(Cl)c2c1C	6	5	-6	12*	1	7
COCCN=c1scc(-c2ccco2)n1/N=C/c1ccc(O)c(O)c1O	-14	-32	13	-7	25	-22
CCCOc1ccc(C(=O)NNC(=S)NC(=O)c2ccccc2)cc1	-2	-17	20*	0	37	-8
C=CC[C@H]1C=C[C@@H](C(C(=O)OC)C(=O)OC)CN1C(C)=O	-2	·	4	20*	-2	·
COC(=O)[C@]1(CNS(=O)(=O)c2ccc(F)cc2)CC(=O)N(C)[C@@H]1c1ccccc1	2	·	0	-2	·	·
O=C(CCc1cccc(Cl)c1)NC1CCCN(Cc2ccccc2F)C1 (stereo not drawn)	-4	8	-5	4	-3	2
COC(C/C=C\[C@H](O)[C@@H](C)OCc1ccccc1)OC	12*	2	12	3	2	3
C[C@H](CO)N1C[C@H](C)[C@@H](CN(C)CC2CCCCC2)Oc2c(NS(=O)(=O)c3ccccc3)cccc2C1=O	11*	-9	-4	7	7	3
Cc1cc2n(n1)C(c1ccc(N(C)C)cc1)Nc1ccccc1-2 (stereo not drawn)	i	47*	2	i	-6	20
Cc1ccc(NC2CCCN(C(=O)CCN3CCCCO3)C2)cc1C (stereo not drawn)	3	-4	3	12*	-10	7
CC(C)CNC(=O)C1CSCCS(=O)(=O)N1Cc1ccccc1 (stereo not drawn)	-1	·	10	0	·	·
CCc1ccc(-c2cn(C3CCCCC3)c(=S)[nH]2)cc1	-4	3	23*	6	-21	-9
CCOC(=O)[C@]12CCCC=C1N(CCCOC)C(=O)[C@@H]2CC(=O)N1CCSCC1	1	·	1	9	·	·
CCCn1c(SCC(=O)N2CCc3ccccc32)nnc1-c1ccco1	3	2	7	6	6	3
SMILES	PLCb3 inh	proCasp7 act	sPLA2-III inh	PLCg1 inh	Arrestin-AP2 inh	proCasp3 act
CCCCCCS(=O)[C@H]1CS(=O)(=O)C[C@@H]1S(=O)CCCCCC (stereo partly drawn)	11*	-25	-1	3	40	-13
Cc1ccccc1C(=O)N[C@H](C(=O)N1CCC[C@H]1C(=O)NCCc1ccccc1Cl)C1CCCCC1	0	·	-2	2	·	·
O=C(O)c1cccc2cc(-c3ccccc3)oc(=O)c12	-60	14	1	-44	-7	1
Cc1ccc(S(=O)(=O)N2CCCC2C(=O)N2CCN(c3ccccc3)CC2)cc1 (stereo not drawn)	4	·	-3	0	·	·
O=C(N1CCOCC1)C12CC3CC(C1)CC(C(=O)N1CCOCC1)(C3)C2	2	-1	5	1	-2	1
O=C(Nc1nc(-c2ccccn2)cs1)c1cc(Cl)ccc1[N+](=O)[O-]	-18	-20	9	-9	-8	-7
CC1(C)OC2OC(C(=O)N/N=C/c3cc(Br)ccc3O)C3OC(C)(C)OC3C2O1 (stereo not drawn)	-188	10	-13	-153	38	14
O=C(Nc1ccc(Oc2ccccc2)cc1)c1csc([C@@H]2O[C@H](CO)[C@H](O)[C@H](O)[C@H]2O)n1	4	·	0	9.7*	·	·
COc1ccccc1C(=O)NC(=S)/C=C1/N(C)c2ccccc2C1(C)C	-4	-9	20*	-5	16	-5
O=C1c2cccc(OCc3ccc(F)cc3)c2CCN1Cc1ccc(F)cc1	4	3	-16	11*	-4	2
O=C(CN1C(=O)NC2(CCCCC2)C1=O)Nc1ccc2c(c1)OCCCO2	-1	-5	-1	9.6*	2	-4
COc1ccc(/C=N\NC(=O)c2cc(O)c(O)c(O)c2)cc1COc1ccc(C(=O)OCC(C)C)cc1	-7	-20	25*	6	12	-10
COc1ccc(S(=O)(=O)N(C)C[C@H]2Oc3c(NC(=O)C4CCCCC4)cccc3C(=O)N([C@H](C)CO)C[C@@H]2C)cc1	-1	-7	-19	9.6*	-2	0
O=C(NCC(=O)N(c1cccnc1)C(C(=O)NC1CCCC1)c1ccccc1)c1ccco1 (stereo not drawn)	4	-3	-2	-1	14	2
COc1cccc(OC)c1OCCCCCCN1CCN(C)CC1	-1	6	4	13*	24	5
COC(=O)c1cc2c(c3c4cc(C)ccc4n(S(=O)(=O)c4ccc(C)cc4)c13)C(=O)N(C)C2	-24	·	9	-18	·	·
CCCC1CCC2(CCCN2CCOC(=S)Nc2ccccc2OC)CC1 (stereo not drawn)	-7	·	13	5	·	·
CC(NS(=O)(=O)c1ccccc1)C1COc2ccccc2O1 (stereo not drawn)	-3	1	-10	-1	-14	-10
CCc1nc(SCC(=O)N2CCCCCC2)c2c(=O)n(C)c(=O)n(C)c2n1	-1	1	-2	1	-7	-2
COc1ccc(C(=O)CSc2nnc(-c3ccccn3)n2-c2ccccc2)cc1	-3	·	-23	0	·	·
